Assay outcomes (PubChem BioAssay)
Rows were chosen to be rich in hits. Some 1.8% of all compounds tested hit in one or more screens of this group.
CHRM5 agonist – agonists of human muscarinic M5 receptor (CHRM5). 360,000 compounds, 0.19% hits. P08912. activation, % at 3 µM. CHO-K1 hM5 cells, Fluo-8 calcium fluorescence; 0% DMSO wells, 100% maximal acetylcholine response;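 active = activation above the run's mean over test compounds plus 3 SD, cut at about 23% in these data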;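 also: signal is peak over basal fluorescence ratio across the kinetic read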
CHRM5 PAM – potentiates acetylcholine response at human M5 receptor; P08912; CHO-K1 hM5, Fluo-8 calcium, ACh EC20 PAM; 0% = ACh EC20, 100% = ACh EC100; activation, % at 3 µM; 360,000 compounds, 0.3% hits; AID 624038;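 active = activation above the run cutoff, the mean activation of all test compounds plus 3 SD, cut at about 18% in these data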
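Probe or stimulus: acetylcholine, EC20 level; Assay system: human M5 receptor in CHO-K1 cells; Schedule: compound preincubation 140 s before EC20 acetylcholine addition; Technique: intracellular calcium via Fluo-8 fluorescence; Dosing: single-point, 3 µM nominal; Read-out basis: percent activation from peak-over-basal fluorescence ratio, scaled EC20-to-EC100 acetylcholine; Repeats: one well per compound, no replicates.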
M5 antag – CHRM5 antagonism in calcium assay | P08912 | CHO-hM5 cells, Fluo-8 calcium fluorescence, ACh EC80 | inhibition, % at 3 µM | 360,000 compounds, 0.59% hits;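 active = inhibition above a per-plate cutoff, the mean of that plate's test compounds plus 3 SD, cut at about 27% in these data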
CHRM4 antagonist – blocks acetylcholine activation of human M4 receptor; CHO-hM4 cells, ACh EC80, Fluo-8 calcium fluorescence; inhibition, % at 3 µM; P08173; 360,000 compounds, 0.73% hits;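 active = inhibition above its plate's cutoff, the mean inhibition of sample wells plus 3 SD, cut at about 27% in these data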
Target sequence (P08173 whole entry, looked up): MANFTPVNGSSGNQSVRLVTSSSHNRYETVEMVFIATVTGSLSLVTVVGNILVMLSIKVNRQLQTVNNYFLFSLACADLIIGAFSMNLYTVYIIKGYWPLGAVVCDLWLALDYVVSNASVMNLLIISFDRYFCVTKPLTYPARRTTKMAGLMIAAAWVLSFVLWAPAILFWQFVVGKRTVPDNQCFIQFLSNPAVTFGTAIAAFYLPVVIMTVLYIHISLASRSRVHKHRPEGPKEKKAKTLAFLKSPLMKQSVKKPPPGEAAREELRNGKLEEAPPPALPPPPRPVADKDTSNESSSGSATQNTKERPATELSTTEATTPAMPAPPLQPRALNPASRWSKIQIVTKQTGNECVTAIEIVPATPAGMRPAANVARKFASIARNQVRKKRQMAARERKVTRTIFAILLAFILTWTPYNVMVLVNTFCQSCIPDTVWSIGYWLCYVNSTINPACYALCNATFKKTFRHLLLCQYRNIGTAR
CHRM4 agonist – agonists of human muscarinic M4 receptor (CHRM4) | P08173 | CHO-K1 hM4/Gqi5, Fluo-8 calcium fluorescence; vehicle 0%, full acetylcholine response 100% | activation, % at 3 µM | 360,000 compounds, 0.14% hits | AID 624127;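 active = activation above the run mean over all test wells plus 3 SD, cut at about 32% in these data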;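 also: peak over basal fluorescence ratio per well then scaled between controls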
M4 PAM – potentiates acetylcholine response at human M4 receptor. 360,000 compounds, 0.4% hits. P08173. activation, % at 3 µM. CHO-K1 hM4/Gqi5, Fluo-8 calcium fluorescence, ACh EC20; 0% = ACh EC20, 100% = maximal ACh;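 active = activation above its plate's cutoff, the mean activation of sample wells plus 3 SD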
Hits are given with their value; - = inactive; ! = repeats disagree.

SMILES	CHRM5 agonist	CHRM5 PAM	M5 antag	CHRM4 antagonist	CHRM4 agonist	M4 PAM
N#CCCn1nc(-c2ccccc2)cc1Nc1ccccc1NC(=O)c1cccs1	-	21.5	-	-	-	-
COc1cc(CCC(=O)OCC(=O)Nc2ncc(Cl)cc2Cl)cc(OC)c1OC	-	-	-	-	-	-
Cc1cnc(CNC(=O)c2csc([C@@H]3O[C@H](CO)[C@H](O)[C@H](O)[C@H]3O)n2)cn1	-	-	-	-	-	-
C#CCOCCOCCOCCNc1nc(N2CCN(C(=O)CCCCCCCCCCNC(=O)[C@H](CCCCN)n3cc(C)nn3)CC2)nc(N2CCN(C(=O)CCCCCCCCCCNC(=O)[C@@H]([C@H](C)O)n3cc(C)nn3)CC2)n1	-	-	-	-	-	-
CCNC(=O)C1(C)CCCN(C(=O)c2ccccc2Br)C1 (configuration not stated)	-	-	-	-	-	-
CC(=O)NCCCc1nc2ccccc2n1Cc1ccccc1C	-	-	-	26.8	-	-
COc1cc(-n2c(=O)c3ccccc3n(Cc3cccc(F)c3)c2=O)cc(OC)c1OC	-	-	-	-	-	-
CC(C)C1S/C(=N/N=C/c2ccco2)NC1=O (configuration not stated)	-	-	-	29.5	-	-
Cc1cc2oc(=O)cc(CN3CCCCCCC3)c2cc1Cl	-	-	-	-	-	-
COc1ccc2[nH]c(=O)c(CNC3CCCCC3)cc2c1	-	23	-	-	-	23
COc1cc(CNc2ncnc3c2ncn3[C@H]2CN(Cc3ccncc3)C[C@@H](CO)O2)cc(OC)c1OC	-	-	-	-	-	-
CC1(C)CCCC2(C)C(OCCO)=CC(=O)C=C12 (configuration not stated)	-	-	-	-	-	-
Cc1ccc(NC(=O)NNC(=O)COc2ccc([N+](=O)[O-])cc2)cc1C	-	-	-	-	-	-
Nc1nc(Nc2ccccc2)nc(NCc2ccccc2)c1[N+](=O)[O-]	-	-	-	-	-	-
CC(=O)Nc1ccc(NC(=O)CSc2ncc(C(=O)Nc3ccc(F)cc3)c(=O)n2C)cc1	-	-	-	-	-	18
CCCN1CCC(=O)N(CCSc2ccc(OC)cc2)CC1	-	19	-	-	-	-
CC1=CC(=O)C(C(C)C)=C/C1=N/OS(=O)(=O)c1ccccc1	-	-	51	79	-	-
CC(O)(c1cccnc1)c1nc(-c2cccc(C(F)(F)F)c2)cs1 (configuration not stated)	-	-	-	-	-	-
COc1ccc(OC)c(-c2cc(C(=O)N/N=C/c3ccc(F)cc3)c3ccccc3n2)c1	-	-	-	-	-	-
CCC[N+]1(CC#CCC(c2ccccc2)c2ccccc2)CCCCC1	-	-	-	27	-	-
Cc1ccc(N(CC(=O)NC2CC3CCC2C3)S(C)(=O)=O)cc1C (configuration not stated)	-	-	-	-	-	27.5
O=C(O)c1cc2c(N3CCC(Cc4ccccc4)CC3)ncnc2s1	-	-	-	-	-	-
Cc1ccsc1C(=O)NNC(=O)CCN1CCN(c2ccccc2)CC1	-	-	-	-	-	23
CCn1c(=NC(=O)C2COc3ccccc3O2)sc2c(OC)ccc(OC)c21 (configuration not stated)	-	-	-	36.4	-	-
CCn1c(=O)c(=O)[nH]c2cc(C(=O)NC3CC3)ccc21	-	-	-	-	-	-
SMILES	CHRM5 agonist	CHRM5 PAM	M5 antag	CHRM4 antagonist	CHRM4 agonist	M4 PAM
CC1=C(C(=O)N(C(C)C)C(C)C)CC(CC(=O)NC(c2ccccc2)c2ccccc2)C(=O)N1Cc1ccc(F)cc1 (configuration not stated)	-	-	-	-	-	-
COc1cc(C=O)ccc1OCCCOc1ccccc1C(=O)O	-	-	-	-	-	31.6
CCN(CC)CC(C)(C)C(=O)/C=C/c1ccc(/C=C/C(=O)C(C)(C)CN(CC)CC)cc1	-	-	-	42	-	-
CC1(C(=O)Nc2ccc3c(c2)OCCO3)CN(S(C)(=O)=O)CC(=O)N1CCCn1ccnc1 (configuration not stated)	-	-	-	-	-	-
O=C(NC1CCCC1)C(c1ccccc1)n1c(CSCCOc2ccccc2)nc2ccccc21 (configuration not stated)	-	-	-	-	-	-
CCCn1c(NC(=O)CN2C(=O)NC3(CCCC3)C2=O)nc2ccccc21	-	-	-	-	-	23
CCN1CCN(CNC(=O)c2cnccn2)CC1	-	20.7	-	-	-	-
CC1(C(=O)NS(=O)(=O)c2ccccc2Cl)CCN1C(=O)Cc1ccc(Cl)cc1Cl (configuration not stated)	-	-	-	-	-	-
O=C(NCCN1CCCC1)c1ccc(Cn2c(=S)[nH]c3ccc(Br)cc3c2=O)cc1	46	-	-	-	-	-
COc1cc(/C=C2/CC/C(=C/c3ccc(O)c(OC)c3)C2=O)ccc1O	24.6	-	36.4	-	-	-
CCN1/C(=C/c2ccc3cc(C)ccc3[n+]2CC)Sc2cc(C)c(C)cc21	-	-	41.4	30.8	-	-
CCOC(=O)CCCCCCCCC(=O)Nc1ccc(-n2[nH]c(=O)cc2C)cc1	23.6	-	-	-	-	-
COc1ccc(-c2csc(C(O)c3ccc(F)cc3)n2)cc1 (configuration not stated)	-	-	-	-	47.4	-
COc1ccc(-c2cn3cccnc3n2)cc1NC(=O)C1CC1	-	19	-	26	-	-
CN1CCN(C2=Cc3cc(Cl)ccc3Sc3cc(F)ccc32)CC1	-	-	44.5	49.5	-	-
N#CC(C#N)=C1C=CC=CN1/C(=C\c1ccco1)C(=O)c1ccccc1	-	-	-	30	-	-
Cc1ccccc1C(=O)NCC(=O)NNC(=O)CCN1CCN(c2ccccc2)CC1	-	-	-	-	-	-
O=C1CC(c2ccccc2)CN1C(=O)c1cccnc1 (configuration not stated)	-	19	-	-	-	-
CN(CC(=O)Nc1cccc2ccccc12)C(=O)c1ccc(F)cc1F	-	-	-	-	-	23
CN1C(=O)c2ccc(N3CCCC3)cc2C1=O	-	-	-	-	-	-
O=C(CN(Cc1ccccc1)C(=O)c1csnn1)NCc1ccc2c(c1)OCO2	-	28	-	-	-	-
Cc1cc(C)c2c(N)c(C(=O)c3ccccc3)sc2n1	-	-	-	33	-	56
COc1cc(OC)c(-c2c3cc(O)c(=O)cc-3oc3cc(O)c(O)cc23)cc1OC	326	-	54	52	212	-
